ChEMBL document CHEMBL3045942, “Design, synthesis, and anti-tobacco mosaic virus (TMV) activity of phenanthroindolizidines and their analogues” (2012)

Assays:
Type in all cases: functional
[1] = system: Tobacco mosaic virus; assay: In vivo antiviral activity against Tobacco mosaic virus (TMV) inoculated right side of Nicotiana tabacum L. leaves assessed as protection effect at 100 ug/mL preincubated 12 hr before viral challenge measured after 3 to 4 days
Outline: (§1)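 Protective test on same-age growing Xanthi nc tobacco leaves. Compound solution was smeared on the left half and solvent on the right half as control. After 12 h, leaves were inoculated with TMV applied by brush. Inhibition % = (mean control lesions − mean treated lesions)/mean control lesions × 100. Three replicates.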

[2] = system: Tobacco mosaic virus; assay: Antiviral activity against Tobacco mosaic virus (TMV) inoculated in 5-6 growth stage leaf assessed as inhibition effect at 100 ug/mL at 25 degC after 72 hr by half-leaf method
Outline: (§2)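 Half-leaf assay on fresh leaves of Nicotiana tabacum var. Xanthi nc at the 5–6 growth stage. Leaves were rub-inoculated with leaf juice (TMV 5.88 × 10−2 μg mL−1) and cut in halves along the main vein. One half was immersed in compound solution and the other in double-distilled water for 20 min, then kept at 25 °C for 72 h. Inhibition % = (mean control lesions − mean treated lesions)/mean control lesions × 100. At least 3 replicates.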

[3] = system: Tobacco mosaic virus; assay: In vivo antiviral activity against Tobacco mosaic virus (TMV) pre-inoculated Nicotiana tabacum L. leaves assessed as curative effect at 500 ug/mL measured after 3 to 4 days
Outline: (§3)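 Curative test on same-age growing Xanthi nc leaves. Whole leaves were first inoculated with TMV (6.0 × 10−3 mg mL−1), then washed with water and dried. Compound solution was smeared on the left half and solvent on the right half as control. Local lesions were counted 3–4 days after inoculation, and inhibition % was derived from mean lesion numbers. Three replicates.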

[4] = system: Tobacco mosaic virus; assay: In vivo antiviral activity against Tobacco mosaic virus (TMV) inoculated left side of Nicotiana tabacum L. leaves assessed as inactivation effect at 500 ug/mL co-incubated with virus measured after 3 to 4 days
Outline: (§4)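 Inactivation test in N. tabacum var. Xanthi nc. Virus was mixed with an equal volume of compound solution for 30 min and the mixture inoculated on the left leaf half. The right half received a solvent–virus mixture as control. Local lesions were counted 3–4 days after inoculation. Inhibition % was calculated from mean lesion numbers of control versus treated halves. Three replicates.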

[5] = system: Tobacco mosaic virus; assay: In vivo antiviral activity against Tobacco mosaic virus (TMV) inoculated left side of Nicotiana tabacum L. leaves assessed as inactivation effect at 100 ug/mL co-incubated with virus measured after 3 to 4 days; outline: as §4
[6] = system: Tobacco mosaic virus; assay: Antiviral activity against Tobacco mosaic virus (TMV) inoculated in 5-6 growth stage leaf assessed as inhibition effect at 500 ug/mL at 25 degC after 72 hr by half-leaf method; outline: as §2
[7] = system: Tobacco mosaic virus; assay: In vivo antiviral activity against Tobacco mosaic virus (TMV) inoculated right side of Nicotiana tabacum L. leaves assessed as protection effect at 500 ug/mL preincubated 12 hr before viral challenge measured after 3 to 4 days; outline: as §1
[8] = system: Tobacco mosaic virus; assay: In vivo antiviral activity against Tobacco mosaic virus (TMV) pre-inoculated Nicotiana tabacum L. leaves assessed as curative effect at 100 ug/mL measured after 3 to 4 days; outline: as §3
[9] = system: Tobacco mosaic virus; assay: Antiviral activity against Tobacco mosaic virus (TMV) assessed as inhibition at 500 ug/mL
Outline: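 Half-leaf method on fresh Nicotiana tabacum var. Xanthi nc leaves at the 5–6 growth stage. Leaves were inoculated by juice-leaf rubbing with TMV at 5.88 × 10−2 μg mL−1, then cut in halves along the main vein. Halves were immersed 20 min in compound solution or double-distilled water as control, then kept 25 °C for 72 h. Inhibition % = (mean control lesions − mean treated lesions)/mean control lesions × 100. At least 3 replicates.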

[10] = system: Tobacco mosaic virus; assay: Antiviral activity against Tobacco mosaic virus (TMV) assessed as inhibition at 1 ug/mL

Row | Compound | Activity [1] [%] | inhibition at 100 µg/mL [2] [%] | Activity [3] [%] | Activity [4] [%] | Activity [5] [%] | inhibition at 500 µg/mL [6] [%] | Activity [7] [%] | Activity [8] [%] | inhibition at 500 µg/mL [9] [%] | inhibition at 1 µg/mL [10] [%]
1 | COc1ccc2c3c(c4cc(OC)c(OC)cc4c2c1)C[C@@H]1CCCN1C3 [HYPOESTESTATIN 1] | 28.4 | 30.5 | 55.5 | 51.1 | 37.2 | 60.2 | 56.4 | 26.7 |  | 
2 | COc1cc2c3c(c4cc(OC)c(OC)cc4c2cc1OC)[C@@H](O)[C@H]1CCCN1C3 | 26.5 | 23 | 43.4 | 49.2 | 26.7 | 51.2 | 53.9 | 32.8 |  | 
3 | COc1ccc2c3c(c4cc(OC)c(OC)cc4c2c1)CN1CCC[C@@H]1C3 | 31.7 | 32.9 | 44.7 | 48.9 | 23.6 | 56.5 | 60.5 | 24.5 |  | 
4 | CC(=O)N1CN(C(C)=O)C(=O)NC1=O |  |  |  |  |  |  |  |  | 50 | 
5 | COc1cc2c3c(c4cc(OC)c(OC)cc4c2cc1OC)C(=O)N1CCC[C@H]1C3 | 23.4 | 30.9 | 30.1 | 37 | 20.5 | 48.1 | 43.5 | 14.8 |  | 
6 | COc1ccc2c3c(c4cc(OC)c(OC)cc4c2c1)CN1CCC[C@H]1[C@H]3O | 24.5 | 29.6 | 40 | 32.4 | 0 | 45.2 | 41.3 | 17.2 |  | 
7 | COc1ccc2c3c(c4cc(OC)c(OC)cc4c2c1)[C@@H](O)[C@H]1CCCN1C3 | 7.3 | 21.6 | 34.9 | 38.5 | 14.2 | 43.5 | 39.6 | 10.2 |  | 
8 | COc1cc2cc(C(=O)N3CCC[C@H]3C)c3cc(OC)c(OC)cc3c2cc1OC | 18.9 | 15.3 | 30.1 | 31.3 | 9.6 | 38.4 | 43.3 | 6.2 |  | 
9 | COc1ccc2c3c(c4cc(OC)c(OC)cc4c2c1)[C@H](O)[C@@H]1CCCN1C3 | 0 | 23 | 19.3 | 24.8 | 0 | 51.2 | 21.2 | 0 |  | 
10 | COc1ccc2c3c(c4cc(OC)c(OC)cc4c2c1)C[C@H]1CCCN1C3 [(-)-ANTOFINE] | 20.4 | 27.4 | 46 | 42.7 | 15.3 | 52.8 | 45.5 | 19.4 |  | 
11 | COc1cc2c3c(c4cc(OC)c(OC)cc4c2cc1OC)NC[C@@H]1CCCN1C3 | 28.5 | 18.5 | 44.6 | 42.5 | 20.3 | 50 | 53.6 | 22.7 |  | 
12 | COc1cc2c3c(c4cc(OC)c(OC)cc4c2cc1OC)[C@H](O)[C@@H]1CCCN1C3 | 20 | 34.7 | 61.9 | 57.8 | 32.9 | 62.4 | 63.7 | 30.6 |  | 
13 | O=C1NCNC(=O)N1 |  |  |  |  |  |  |  |  | 50 | 
14 | COc1cc2c3c(c4cc(OC)c(OC)cc4c2cc1OC)NC[C@H]1CCCN1C3 | 33.7 | 23.1 | 44.6 | 31.5 | 12.6 | 40.4 | 46.5 | 28.7 |  | 
15 | COc1cc2c3c(c4cc(OC)c(OC)cc4c2cc1OC)CN1CCC[C@@H]1C3 [TYLOPHORINE] | 22.5 | 21.1 | 44.2 | 39 | 15.1 | 49.7 | 47.6 | 26.4 |  | 
16 | COc1cc2c3c(c4cc(OC)c(OC)cc4c2cc1OC)CN1CCC[C@H]1C3 [(S)-TYLOPHORINE] | 28.6 | 36.9 | 53.8 | 50.5 | 34.2 | 54.1 | 56.8 | 37 |  | 
17 | COc1cc2c3c(c4cc(OC)c(OC)cc4c2cc1OC)NC(=O)[C@@H]1CCCN1C3 | 7.6 | 4.6 | 31.5 | 32.9 | 22.2 | 34.8 | 29.7 | 0 |  | 
18 | COc1ccc2c3c(c4cc(OC)c(OC)cc4c2c1)CN1CCC[C@H]1C3 | 51.3 | 50 | 65.1 | 59.8 | 40.3 | 71.2 | 70.2 | 43.7 |  | 
19 | COc1ccc2c3c(c4cc(OC)c(OC)cc4c2c1)CN1CCC[C@@H]1[C@@H]3O | 30.2 | 33.1 | 56.2 | 51.2 | 33.3 | 47.7 | 54.4 | 27.8 |  | 
20 | COc1cc2c3c(c4cc(OC)c(OC)cc4c2cc1OC)C(=O)n1cccc1C3 | 5.3 | 0 | 17.5 | 22.6 | 8.5 | 15.3 | 21.5 | 0 |  | 
21 | COc1cc2c3c(c4ccc(O)cc4c2cc1OC)CN1CCC[C@@H]1C3 |  |  |  |  |  |  |  |  |  | 70
22 | COc1cc2cc(CN3CCC[C@H]3C)c3cc(OC)c(OC)cc3c2cc1OC | 13.1 | 0 | 25.8 | 25.2 | 0 | 29.8 | 39.6 | 0 |  | 
23 | CNCC(=O)N[C@@H](CO)C(=O)N[C@H]1[C@H](O)[C@@H](O)[C@H](n2ccc(N)nc2=O)O[C@@H]1C(N)=O [NINGNANMYCIN] | 25.2 | 30.4 | 56 | 68.5 | 37.7 | 71.4 | 66.6 | 18.9 |  | 
24 | COc1cc2c3c(c4cc(OC)c(OC)cc4c2cc1OC)NC(=O)[C@H]1CCCN1C3 | 19.7 | 20 | 35.7 | 34.9 | 21.2 | 32.2 | 36.4 | 18.9 |  | 
25 | NC(=O)c1ncn([C@@H]2O[C@H](CO)[C@@H](O)[C@H]2O)n1 [RIBAVIRIN] | 7.5 | 12.5 | 36.7 | 33.8 | 9.8 | 40 | 38.9 | 8.2 |  | 
